According to ChEMBL document CHEMBL1123363, “(5-Amino-1,3-dimethyl-1H-pyrazol-4-yl)(2-fluorophenyl)methanones . A series of novel potential antipsychotic agents” (J Med Chem, 1986):

Experiments:
[1] = test system: Rattus norvegicus; assay: Compound was tested for its affect on the accumulation of the dopamine metabolite homovanillic acid (HAV) in the rat striatum at 83 mg/kg dose after peroral administration; format: functional; conditions: route oral
Outline: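 Male Long–Evans rats were dosed orally and decapitated 2 h later. Striatal HVA was isolated on Sephadex G-10 and measured spectrofluorometrically, expressed as % control ± SEM.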

[2] = target: T1, Adrenergic receptor alpha-1 (Rattus norvegicus, UniProt P15823+P23944+P43140); assay: Binding affinity against lpha-1 adrenergic receptor using [3H]- WB-4101; format: protein assay
T1 sequence (P15823 whole entry): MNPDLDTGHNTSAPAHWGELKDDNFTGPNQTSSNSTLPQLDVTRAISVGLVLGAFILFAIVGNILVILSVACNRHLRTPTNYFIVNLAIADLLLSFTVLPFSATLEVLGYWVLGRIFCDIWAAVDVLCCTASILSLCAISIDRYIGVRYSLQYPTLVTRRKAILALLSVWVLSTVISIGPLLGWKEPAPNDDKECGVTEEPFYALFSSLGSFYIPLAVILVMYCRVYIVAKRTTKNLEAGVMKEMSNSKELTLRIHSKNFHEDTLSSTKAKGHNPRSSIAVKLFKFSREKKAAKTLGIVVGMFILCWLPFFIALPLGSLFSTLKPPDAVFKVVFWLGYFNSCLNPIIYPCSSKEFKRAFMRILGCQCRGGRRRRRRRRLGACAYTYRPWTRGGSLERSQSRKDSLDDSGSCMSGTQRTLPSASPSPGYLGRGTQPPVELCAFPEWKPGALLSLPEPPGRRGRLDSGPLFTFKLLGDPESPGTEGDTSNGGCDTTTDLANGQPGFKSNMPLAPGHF
T1 sequence (P23944 whole entry): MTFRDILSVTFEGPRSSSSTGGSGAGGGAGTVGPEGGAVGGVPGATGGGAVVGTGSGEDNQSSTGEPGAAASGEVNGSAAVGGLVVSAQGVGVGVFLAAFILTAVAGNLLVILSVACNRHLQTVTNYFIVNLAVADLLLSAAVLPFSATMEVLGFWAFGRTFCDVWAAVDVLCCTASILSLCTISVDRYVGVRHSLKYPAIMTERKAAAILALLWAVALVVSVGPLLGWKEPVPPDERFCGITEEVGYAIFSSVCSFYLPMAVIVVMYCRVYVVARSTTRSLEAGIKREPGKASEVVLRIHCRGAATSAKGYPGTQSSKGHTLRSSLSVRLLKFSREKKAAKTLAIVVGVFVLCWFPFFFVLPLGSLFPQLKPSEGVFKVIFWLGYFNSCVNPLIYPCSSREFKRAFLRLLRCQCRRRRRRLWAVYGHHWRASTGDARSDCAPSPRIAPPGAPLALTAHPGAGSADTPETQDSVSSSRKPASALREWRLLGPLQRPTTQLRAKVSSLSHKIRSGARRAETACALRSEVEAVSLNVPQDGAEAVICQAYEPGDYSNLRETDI
T1 sequence (P43140 whole entry): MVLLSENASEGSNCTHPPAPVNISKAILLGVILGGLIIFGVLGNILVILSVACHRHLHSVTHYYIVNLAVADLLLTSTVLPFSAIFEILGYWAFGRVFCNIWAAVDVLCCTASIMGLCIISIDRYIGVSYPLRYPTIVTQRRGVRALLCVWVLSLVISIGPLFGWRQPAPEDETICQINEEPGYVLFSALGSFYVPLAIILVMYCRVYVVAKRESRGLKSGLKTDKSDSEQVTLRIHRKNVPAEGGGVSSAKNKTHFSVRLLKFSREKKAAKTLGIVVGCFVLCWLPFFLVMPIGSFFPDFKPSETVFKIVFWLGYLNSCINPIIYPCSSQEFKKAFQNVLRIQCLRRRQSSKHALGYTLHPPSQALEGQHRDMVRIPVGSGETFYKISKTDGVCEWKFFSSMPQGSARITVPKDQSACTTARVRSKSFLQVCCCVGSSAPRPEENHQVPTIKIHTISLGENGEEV
Outline: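 α1-Adrenergic binding in rat frontal cerebral cortex membranes (male Long-Evans, 150–250 g) with [3H]WB4101 at 0.5 nM final. (-)-Norepinephrine at 100 μM final was the reference standard. IC50 from four or five concentrations by nonlinear curve fitting.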

- IC50 [2]: > 10 µM
SMILES: CCN(CC)CC(=O)Nc1c(C(=O)c2ccccc2F)c(C)nn1C
- Control [1]: 102.1%
